ChEMBL document CHEMBL4706631, “Potent and Selective Mitogen-Activated Protein Kinase Kinase 1/2 (MEK1/2) Heterobifunctional Small-molecule Degraders” (J Med Chem, 2020)
The source made the active and inactive calls. The calls are words filed in the database; no cut-off is given here.

Columns and labels:
HT-29 [1] = assay: Antiproliferative activity against human HT-29 cells incubated for 3 days by WST8 assay; format: functional; settings: HT-29, 72 h, time 3 day
NCI-H3122 [2] = assay: Inhibition of ERK phosphorylation in human NCI-H3122 cells at 0.3 to 3 uM and incubated for 24 hrs by Western blot analysis; format: cell-based; settings: dose 0.3-3 µM
Procedure, shortened: (§1)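 H3122 and SU-DHL-1 cells were treated with compounds, and MEK1/2, pMEK and pERK were assessed by Western blot of lysates.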

NCI-H3122 [3] = assay: Antiproliferative activity against human NCI-H3122 cells at 0.014 to 3.33 uM incubated for 3 days by WST8 assay; format: functional, cell-based; settings: dose 0.014-3.33 µM, time 3.0 day
Procedure, shortened: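 NCI-H3122 cells were exposed to serial compound dilutions for 3 days, with WST-8 live-cell readout. Each concentration was run in triplicate. Student's t-test per concentration versus DMSO.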

HT-29 [4] = assay: Inhibition of ERK phosphorylation in human HT-29 cells at 0.3 to 3 uM incubated for 24 hrs by Western blot analysis; format: cell-based; settings: dose 0.3-3 µM
HT-29 [5] = assay: Inhibition of colony formation in human HT-29 cells at 10 to 100 nM incubated for 10 days by crystal violet staining based assay; format: functional, cell-based; settings: dose 10-100 nM, time 10.0 day
Procedure, shortened: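 HT-29 clonogenic assay: cells were exposed to compounds for 10 days, then fixed and stained with crystal violet. Two independent experiments.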

SU-DHL-1 = assay: Inhibition of ERK phosphorylation in human SU-DHL-1 cells at 0.3 to 3 uM and incubated for 24 hrs by Western blot analysis; format: cell-based; settings: dose 0.3-3 µM; procedure, shortened: as §1

SMILES	GI50 (HT-29 [1])	further results
O=C1CCC(N2C(=O)c3ccc(NCCOCCOCCOCCNCCCONC(=O)c4ccc(F)c(F)c4Nc4ccc(I)cc4F)cc3C2=O)C(=O)N1 (stereo not given)	1500 nM	–
O=C1CCC(N2C(=O)c3ccc(NCCOCCOCCNCCCONC(=O)c4ccc(F)c(F)c4Nc4ccc(I)cc4F)cc3C2=O)C(=O)N1 (stereo not given)	1100 nM	–
Cc1ncsc1-c1ccc([C@H](C)NC(=O)[C@H]2C[C@H](O)CN2C(=O)[C@@H](NC(=O)CCCCCCCCCCN(C)CCCONC(=O)c2ccc(F)c(F)c2Nc2ccc(I)cc2F)C(C)(C)C)cc1	–	inhibition (NCI-H3122 [2]): inactive; Activity (NCI-H3122 [3]): inactive; inhibition (HT-29 [4]): inactive; inhibition (HT-29 [5]): inactive; inhibition (SU-DHL-1): inactive
Cc1ncsc1-c1ccc(CNC(=O)[C@@H]2C[C@@H](O)CN2C(=O)[C@@H](NC(=O)CCCNCCCONC(=O)c2ccc(F)c(F)c2Nc2ccc(I)cc2F)C(C)(C)C)cc1	3100 nM	–
Cc1ncsc1-c1ccc(CNC(=O)[C@@H]2C[C@@H](O)CN2C(=O)[C@@H](NC(=O)COCCOCCNCCCONC(=O)c2ccc(F)c(F)c2Nc2ccc(I)cc2F)C(C)(C)C)cc1	1600 nM	–
Cc1ncsc1-c1ccc(CNC(=O)[C@@H]2C[C@@H](O)CN2C(=O)[C@@H](NC(=O)CCOCCNCCCONC(=O)c2ccc(F)c(F)c2Nc2ccc(I)cc2F)C(C)(C)C)cc1	4800 nM	–
O=C1CCC(N2C(=O)c3ccc(NCCOCCOCCOCCOCCNCCCONC(=O)c4ccc(F)c(F)c4Nc4ccc(I)cc4F)cc3C2=O)C(=O)N1 (stereo not given)	500 nM	–
O=C1CCC(N2C(=O)c3ccc(NCCCCCNCCCONC(=O)c4ccc(F)c(F)c4Nc4ccc(I)cc4F)cc3C2=O)C(=O)N1 (stereo not given)	500 nM	–
Cc1ncsc1-c1ccc([C@H](C)NC(=O)[C@@H]2C[C@@H](O)CN2C(=O)[C@@H](NC(=O)CCCCCCCCCNCCCCONC(=O)c2ccc(F)c(F)c2Nc2ccc(I)cc2F)C(C)(C)C)cc1	55 nM	–
Cc1ncsc1-c1ccc(CNC(=O)[C@@H]2C[C@@H](O)CN2C(=O)[C@@H](NC(=O)CCCCNCCCONC(=O)c2ccc(F)c(F)c2Nc2ccc(I)cc2F)C(C)(C)C)cc1	3000 nM	–
Cc1ncsc1-c1ccc(CNC(=O)[C@@H]2C[C@@H](O)CN2C(=O)[C@@H](NC(=O)CCOCCOCCNCCCONC(=O)c2ccc(F)c(F)c2Nc2ccc(I)cc2F)C(C)(C)C)cc1	1600 nM	–
Cc1ncsc1-c1ccc(CNC(=O)[C@@H]2C[C@@H](O)CN2C(=O)[C@@H](NC(=O)CCCCCCNCCCONC(=O)c2ccc(F)c(F)c2Nc2ccc(I)cc2F)C(C)(C)C)cc1	1400 nM	–
O=C1CCC(N2C(=O)c3cccc(NCCOCCOCCNCCCONC(=O)c4ccc(F)c(F)c4Nc4ccc(I)cc4F)c3C2=O)C(=O)N1 (stereo not given)	1300 nM	–
Cc1ncsc1-c1ccc([C@H](C)NC(=O)[C@@H]2C[C@@H](O)CN2C(=O)[C@@H](NC(=O)CCCCCCCCCNCCCONC(=O)c2ccc(F)c(F)c2Nc2ccc(I)cc2F)C(C)(C)C)cc1	240 nM	–
Cc1ncsc1-c1ccc(CNC(=O)[C@@H]2C[C@@H](O)CN2C(=O)[C@@H](NC(=O)CCNCCCONC(=O)c2ccc(F)c(F)c2Nc2ccc(I)cc2F)C(C)(C)C)cc1	5000 nM	–
Cc1ncsc1-c1ccc(CNC(=O)[C@@H]2C[C@@H](O)CN2C(=O)[C@@H](NC(=O)CCCCCCCCCCNCCCONC(=O)c2ccc(F)c(F)c2Nc2ccc(I)cc2F)C(C)(C)C)cc1	400 nM	–
O=C1CCC(N2C(=O)c3cccc(NCCOCCOCCOCCNCCCONC(=O)c4ccc(F)c(F)c4Nc4ccc(I)cc4F)c3C2=O)C(=O)N1 (stereo not given)	800 nM	–
O=C1CCC(N2C(=O)c3cccc(NCCOCCOCCOCCOCCNCCCONC(=O)c4ccc(F)c(F)c4Nc4ccc(I)cc4F)c3C2=O)C(=O)N1 (stereo not given)	600 nM	–
O=C1CCC(N2C(=O)c3cccc(NCCCCCCNCCCONC(=O)c4ccc(F)c(F)c4Nc4ccc(I)cc4F)c3C2=O)C(=O)N1 (stereo not given)	3800 nM	–
Cc1ncsc1-c1ccc(CNC(=O)[C@@H]2C[C@@H](O)CN2C(=O)[C@@H](NC(=O)CCCCCCCCCNCCCONC(=O)c2ccc(F)c(F)c2Nc2ccc(I)cc2F)C(C)(C)C)cc1	500 nM	–
O=C1CCC(N2C(=O)c3cccc(NCCOCCNCCCONC(=O)c4ccc(F)c(F)c4Nc4ccc(I)cc4F)c3C2=O)C(=O)N1 (stereo not given)	1200 nM	–
Cc1ncsc1-c1ccc(CNC(=O)[C@@H]2C[C@@H](O)CN2C(=O)[C@@H](NC(=O)COCCOCCOCCNCCCONC(=O)c2ccc(F)c(F)c2Nc2ccc(I)cc2F)C(C)(C)C)cc1	1300 nM	–
O=C1CCC(N2C(=O)c3cccc(NCCCCCCCCNCCCONC(=O)c4ccc(F)c(F)c4Nc4ccc(I)cc4F)c3C2=O)C(=O)N1 (stereo not given)	3500 nM	–

SMILES	GI50 (HT-29 [1])	further results
O=C1CCC(N2C(=O)c3cccc(NCCOCCOCCOCCOCCOCCNCCCONC(=O)c4ccc(F)c(F)c4Nc4ccc(I)cc4F)c3C2=O)C(=O)N1 (stereo not given)	600 nM	–
O=C1CCC(N2C(=O)c3ccc(NCCOCCNCCCONC(=O)c4ccc(F)c(F)c4Nc4ccc(I)cc4F)cc3C2=O)C(=O)N1 (stereo not given)	1400 nM	–
O=C1CCC(N2C(=O)c3ccc(NCCCCCCCCNCCCONC(=O)c4ccc(F)c(F)c4Nc4ccc(I)cc4F)cc3C2=O)C(=O)N1 (stereo not given)	300 nM	–
Cc1ncsc1-c1ccc(CNC(=O)[C@@H]2C[C@@H](O)CN2C(=O)[C@@H](NC(=O)CCOCCOCCOCCOCCNCCCONC(=O)c2ccc(F)c(F)c2Nc2ccc(I)cc2F)C(C)(C)C)cc1	1700 nM	–
O=C1CCC(N2C(=O)c3cccc(NCCNCCCONC(=O)c4ccc(F)c(F)c4Nc4ccc(I)cc4F)c3C2=O)C(=O)N1 (stereo not given)	400 nM	–
Cc1ncsc1-c1ccc(CNC(=O)[C@@H]2C[C@@H](O)CN2C(=O)[C@@H](NC(=O)CCCCCNCCCONC(=O)c2ccc(F)c(F)c2Nc2ccc(I)cc2F)C(C)(C)C)cc1	2100 nM	–
O=C1CCC(N2C(=O)c3cccc(NCCCCCCCNCCCONC(=O)c4ccc(F)c(F)c4Nc4ccc(I)cc4F)c3C2=O)C(=O)N1 (stereo not given)	4500 nM	–
Cc1ncsc1-c1ccc([C@H](C)NC(=O)[C@@H]2C[C@@H](O)CN2C(=O)[C@@H](NC(=O)CCCCCCCCCCNCCCCONC(=O)c2ccc(F)c(F)c2Nc2ccc(I)cc2F)C(C)(C)C)cc1	43 nM	–
O=C1CCC(N2C(=O)c3cccc(NCCCNCCCONC(=O)c4ccc(F)c(F)c4Nc4ccc(I)cc4F)c3C2=O)C(=O)N1 (stereo not given)	1100 nM	–
O=C1CCC(N2C(=O)c3ccc(NCCCNCCCONC(=O)c4ccc(F)c(F)c4Nc4ccc(I)cc4F)cc3C2=O)C(=O)N1 (stereo not given)	500 nM	–
Cc1ncsc1-c1ccc(CNC(=O)[C@@H]2C[C@@H](O)CN2C(=O)[C@@H](NC(=O)COCCNCCCONC(=O)c2ccc(F)c(F)c2Nc2ccc(I)cc2F)C(C)(C)C)cc1	4000 nM	–
O=C1CCC(N2C(=O)c3ccc(NCCCCCCCNCCCONC(=O)c4ccc(F)c(F)c4Nc4ccc(I)cc4F)cc3C2=O)C(=O)N1 (stereo not given)	500 nM	–
Cc1ncsc1-c1ccc(CNC(=O)[C@@H]2C[C@@H](O)CN2C(=O)[C@@H](NC(=O)CCOCCOCCOCCNCCCONC(=O)c2ccc(F)c(F)c2Nc2ccc(I)cc2F)C(C)(C)C)cc1	3300 nM	–
Cc1ncsc1-c1ccc(CNC(=O)[C@@H]2C[C@@H](O)CN2C(=O)[C@@H](NC(=O)CCCCCCCCNCCCONC(=O)c2ccc(F)c(F)c2Nc2ccc(I)cc2F)C(C)(C)C)cc1	600 nM	–
O=C1CCC(N2C(=O)c3ccc(NCCCCCCNCCCONC(=O)c4ccc(F)c(F)c4Nc4ccc(I)cc4F)cc3C2=O)C(=O)N1 (stereo not given)	1100 nM	–
Cc1ncsc1-c1ccc(CNC(=O)[C@@H]2C[C@@H](O)CN2C(=O)[C@@H](NC(=O)CNCCCONC(=O)c2ccc(F)c(F)c2Nc2ccc(I)cc2F)C(C)(C)C)cc1	1800 nM	–
O=C1CCC(N2C(=O)c3cccc(NCCCCCNCCCONC(=O)c4ccc(F)c(F)c4Nc4ccc(I)cc4F)c3C2=O)C(=O)N1 (stereo not given)	1800 nM	–
Cc1ncsc1-c1ccc(CNC(=O)[C@@H]2C[C@@H](O)CN2C(=O)[C@@H](NC(=O)CCCCCCCNCCCONC(=O)c2ccc(F)c(F)c2Nc2ccc(I)cc2F)C(C)(C)C)cc1	500 nM	–
O=C1CCC(N2C(=O)c3ccc(NCCCCNCCCONC(=O)c4ccc(F)c(F)c4Nc4ccc(I)cc4F)cc3C2=O)C(=O)N1 (stereo not given)	1000 nM	–
FC(F)c1nc2ccccc2n1-c1nc(N2CCOCC2)nc(N2CCOCC2)n1 [ZSTK-474]	300 nM	–
CCCS(=O)(=O)Nc1ccc(F)c(C(=O)c2c[nH]c3ncc(-c4ccc(Cl)cc4)cc23)c1F [VEMURAFENIB]	100 nM	–
Cc1ncsc1-c1ccc([C@H](C)NC(=O)[C@@H]2C[C@@H](O)CN2C(=O)[C@@H](NC(=O)CCCCCCCCCCCNCCCONC(=O)c2ccc(F)c(F)c2Nc2ccc(I)cc2F)C(C)(C)C)cc1	99 nM	–
O=C1CCC(N2C(=O)c3cccc(NCCCCNCCCONC(=O)c4ccc(F)c(F)c4Nc4ccc(I)cc4F)c3C2=O)C(=O)N1 (stereo not given)	1900 nM	–
